From ChEMBL document CHEMBL1153308 (Bioorg Med Chem Lett, 2009)

Key:
[1] = biological target: T1, Replicase polyprotein 1ab (Severe acute respiratory syndrome-related coronavirus, UniProt P0C6X7); test: Inhibition of SCV helicase assessed as duplex-DNA unwinding by FRET based assay
Method in brief: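 Substrate was 25-bp dsDNA with a 20-dT 5′-overhang. SCV helicase (150 nM in 20 mM HEPES pH 7.4) preincubated with compounds for 5 min at rt. Started with 5X reaction solution (5 mM MgCl2, 45 mM ATP, 25 mM DTT, 100 nM dsDNA substrate as 5X concentrations), then 2 min at 37 °C. Stopped with EDTA plus unmodified trap oligomer, with FRET read-out.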

[2] = Inhibition of HCV RNA dependent RNA polymerase; design: species or system Hepacivirus hominis
[3] = biological target: T1, Replicase polyprotein 1ab; test: Inhibition of ATPase activity of SCV helicase assessed as phosphate release by colorimetric assay
Method in brief: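 Purified SCV NTPase/helicase (400 nM in 50 mM Tris/HCl pH 6.6) preincubated with compounds for 5 min at rt. Stopped with malachite green/molybdate reagent in 1 M HCl. A620 read after 5 min, with phosphate from a standard curve.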

SMILES	IC50 [1] [µM]	IC50 [2] [µM]	IC50 [3] [µM]
O=C(O)/C(O)=C/C(=O)c1cccc(NCc2ccccc2)c1	5.4	0.96	> 50
O=C(O)/C(O)=C/C(=O)c1ccc(OCc2ccccc2)cc1	39.9	0.96	41.3
O=C(O)/C(O)=C/C(=O)c1ccc(OCc2ccc(Cl)cc2)cc1	> 50	0.96	> 50
O=C(O)/C(O)=C/C(=O)c1cccc(OCc2ccccc2)c1	> 50	0.96	> 50
O=C(O)/C(O)=C/C(=O)c1cccc(OCc2ccc(Cl)cc2)c1	13.6	0.96	24.4
O=C(O)/C(O)=C/C(=O)c1ccccc1OCc1ccc(Cl)cc1	28.7	0.96	> 50
O=C(O)/C(O)=C/C(=O)c1ccccc1OCc1ccccc1	> 50	0.96	> 50
O=C(O)/C(O)=C/C(=O)c1cccc(NCc2ccc(Cl)cc2)c1	11	0.96	> 50
